The text below walks through data of ChEMBL document CHEMBL3243960.

Assay [1] deals with T1, Asparagine synthetase [glutamine-hydrolyzing] (Rattus norvegicus) (UniProt P49088).
T1 sequence (whole entry): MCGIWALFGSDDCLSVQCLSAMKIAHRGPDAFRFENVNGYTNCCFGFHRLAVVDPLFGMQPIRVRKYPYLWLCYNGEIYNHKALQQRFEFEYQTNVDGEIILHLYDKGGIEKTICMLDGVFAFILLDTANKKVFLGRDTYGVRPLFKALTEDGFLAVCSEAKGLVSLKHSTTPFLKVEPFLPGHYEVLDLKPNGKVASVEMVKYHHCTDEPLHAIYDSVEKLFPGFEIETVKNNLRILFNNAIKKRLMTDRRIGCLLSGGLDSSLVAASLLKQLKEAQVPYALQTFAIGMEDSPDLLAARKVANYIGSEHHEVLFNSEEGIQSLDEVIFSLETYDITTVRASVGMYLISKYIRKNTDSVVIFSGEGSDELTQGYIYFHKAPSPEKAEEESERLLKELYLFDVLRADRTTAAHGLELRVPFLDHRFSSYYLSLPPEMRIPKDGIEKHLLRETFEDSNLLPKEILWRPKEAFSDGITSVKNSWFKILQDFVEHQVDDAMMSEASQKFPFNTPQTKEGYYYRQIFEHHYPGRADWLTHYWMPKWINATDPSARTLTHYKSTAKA
Briefly: Inhibition of asparagine synthetase isolated from rat bearing Novikoff hepatoma cells using [14C]-L-aspartic acid as substrate at 2 mM incubated 15 mins prior to substrate addition measured after 30 mins. In a few lines:
(§1)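 ASase partially purified from excised rat Novikoff hepatoma (specific activity 0.51 μmol asparagine/mg protein/30 min). Enzyme and inhibitor were preincubated with 100 μmol Tris at pH 8.0 for 15 min at 37 °C. L-glutamine (20.0 μmol), L-aspartic acid (2.0 μmol) and L-aspartic acid-¹⁴C (2×10⁶ dpm) were then added and incubated 30 min at 37 °C. Isolated L-asparagine-¹⁴C was counted by scintillation. Percent inhibition came from duplicates on three separate days with fresh inhibitor solutions.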

In assay [2] the target is T1, Asparagine synthetase [glutamine-hydrolyzing] (Rattus norvegicus). Briefly: Inhibition of asparagine synthetase isolated from rat bearing Novikoff hepatoma cells using [14C]-L-aspartic acid as substrate at 1 mM incubated 15 mins prior to substrate addition measured after 30 mins. Put shortly:
as §1

Assay [3] has the same target. As to the kind of experiment: Competitive inhibition of rat asparagine synthetase using L-aspartic acid as substrate incubated 15 mins prior to substrate addition measured after 30 mins by double reciprocal plot analysis. Put shortly: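 Partially purified rat Novikoff hepatoma ASase was preincubated with inhibitor in Tris at pH 8.0 for 15 min at 37 °C. L-glutamine was then added with L-aspartic acid varied at 0.25, 0.50, 1.0 and 2.0 mM final, plus ¹⁴C-aspartate (2×10⁶ dpm/tube, 206 mCi/mmol), and incubated 30 min at 37 °C. L-asparagine-¹⁴C was measured. Double-reciprocal plots were fitted by least-squares regression.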

Assay [4] has as its target T2, Asparagine synthetase [glutamine-hydrolyzing] (Mus musculus) (UniProt Q61024).
T2 sequence (whole entry): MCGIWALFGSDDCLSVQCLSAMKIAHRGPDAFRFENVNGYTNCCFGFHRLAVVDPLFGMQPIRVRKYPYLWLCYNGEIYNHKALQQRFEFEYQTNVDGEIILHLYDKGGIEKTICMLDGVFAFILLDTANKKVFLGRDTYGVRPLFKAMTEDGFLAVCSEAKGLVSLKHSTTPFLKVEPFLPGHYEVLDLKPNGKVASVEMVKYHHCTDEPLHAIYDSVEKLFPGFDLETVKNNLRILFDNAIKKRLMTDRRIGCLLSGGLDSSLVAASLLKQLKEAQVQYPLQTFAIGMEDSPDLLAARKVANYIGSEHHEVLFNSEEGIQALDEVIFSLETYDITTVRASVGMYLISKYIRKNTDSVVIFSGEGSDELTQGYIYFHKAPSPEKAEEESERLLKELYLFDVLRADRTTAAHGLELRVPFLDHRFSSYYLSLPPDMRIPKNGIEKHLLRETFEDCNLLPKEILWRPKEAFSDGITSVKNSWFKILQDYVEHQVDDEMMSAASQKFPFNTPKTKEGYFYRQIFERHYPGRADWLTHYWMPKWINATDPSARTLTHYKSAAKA
As to the kind of experiment: Inhibition of asparagine synthetase in mouse L5178Y/AR cells at 1 mM. The class given is cell-based.

In assay [5] the target is T2, Asparagine synthetase [glutamine-hydrolyzing] (Mus musculus). As to the kind of experiment: Inhibition of asparagine synthetase in mouse L5178Y/AR cells at 10 mM. The class given is cell-based.
Assay [6] has as its system P388. Briefly: Antitumor activity against mouse P388 cells […] in mouse assessed as increase in life span. It is filed as functional. In a few lines:
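In vivo screen run by the National Cancer Institute Drug Research and Development Program in CDF₁ mice bearing P-388 lymphocytic leukemia, an asparaginase-resistant line. The read-out was increase in life span.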

Assay [7] concerns the target T3, Asparagine synthetase [glutamine-hydrolyzing] (Homo sapiens) (UniProt P08243).
T3 sequence (whole entry): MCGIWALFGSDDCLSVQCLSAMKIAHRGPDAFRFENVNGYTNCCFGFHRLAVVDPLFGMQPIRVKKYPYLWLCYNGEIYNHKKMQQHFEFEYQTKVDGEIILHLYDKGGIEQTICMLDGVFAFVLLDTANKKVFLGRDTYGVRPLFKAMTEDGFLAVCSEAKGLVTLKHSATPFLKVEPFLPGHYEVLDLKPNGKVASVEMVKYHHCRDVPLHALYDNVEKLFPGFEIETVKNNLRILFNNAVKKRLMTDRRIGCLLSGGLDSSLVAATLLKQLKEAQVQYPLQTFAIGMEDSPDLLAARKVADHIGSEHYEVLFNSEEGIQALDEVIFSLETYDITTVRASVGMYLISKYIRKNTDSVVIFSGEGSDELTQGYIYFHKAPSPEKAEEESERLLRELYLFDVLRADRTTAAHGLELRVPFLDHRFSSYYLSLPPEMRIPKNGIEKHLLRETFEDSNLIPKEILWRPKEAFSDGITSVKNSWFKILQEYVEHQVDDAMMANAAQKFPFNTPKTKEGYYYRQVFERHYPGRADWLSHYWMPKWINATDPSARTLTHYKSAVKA
Briefly: Inhibition of asparagine synthetase in human KB cells at 1 mM. It is filed as cell-based.

Structures are written as SMILES. Active and inactive are the calls of the source. The calls are words filed in the database; no cut-off is given here.

Compound `N[C@@H](CS(N)(=O)=O)C(=O)O` registered an inhibition in assay [1] of 25.8%.

Regarding `N[C@@H](CS(=O)(=O)NO)C(=O)O`, the inhibition was 77.6% in assay [2], 96.5% in assay [1], 23% in assay [4] and 81% in assay [5]. Also, the inhibition result in assay [3] was “Active”. In assay [6], the result was inactive.

For the compound `NC(CC(=O)NO)C(=O)O` (racemic), the inhibition in assay [7] came to 36%.

Take `N[C@@H](CS(=O)(=O)NCc1ccc(S(=O)(=O)F)cc1)C(=O)O`: the inhibition in assay [1] came out at 29.5%. Moreover, the inhibition result in assay [5] was “inactive”.

Consider `N[C@@H](CS(=O)(=O)NNC(=O)c1ccc(S(=O)(=O)F)cc1)C(=O)O`, for which the inhibition in assay [1] was determined as 43.1%. For the same compound, the inhibition result in assay [5] was “inactive”.

With `N[C@@H](CS(=O)(=O)NCCCl)C(=O)O`, the inhibition in assay [1] stood at 0%. For the same compound, the inhibition result in assay [4] is “inactive”.

Consider `CCOC(=O)/C=C/C(=O)NNS(=O)(=O)C[C@H](N)C(=O)O`, for which the inhibition in assay [1] was 37.3%. In addition, the inhibition entry in assay [5] is “inactive”. Further, in assay [6], the result was inactive.

Regarding `N[C@@H](CC(=O)NO)C(=O)O`, the inhibition in assay [1] was determined as 15.8%. The inhibition result in assay [3] is “inactive”.
